Experimental findings from ChEMBL document CHEMBL3797160, “Discovery of novel diaryl urea derivatives bearing a triazole moiety as potential antitumor agents” (Eur J Med Chem, 2016) are described below.

In one test the test system is HT-29. Description: Antiproliferative activity against human HT-29 cells after 72 hrs by MTT assay. The test is classed as functional, cell-based. As to conditions: HT-29, 72 h. The procedure, abridged:
(§1)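 MTT assay. Cells grown in MEM with 10% FBS. About 4 × 10³ cells per well were plated and left 24 h at 37 °C in 5% CO₂. Compounds were then added for a further 72 h. MTT was added to a final 5 µg/mL for 4 h at 37 °C. Formazan was dissolved in DMSO and read at 492 nm against a 630 nm reference. Each line was tested three times, and IC50 is the average of at least three determinations.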

For another test, the system named is MDA-MB-231. The test can be described thus: Antiproliferative activity against human MDA-MB-231 cells after 72 hrs by MTT assay. The test is classed as functional, cell-based. The conditions noted are these: MDA-MB-231, 72 h. In outline:
as §1

Test [1] addresses Mast/stem cell growth factor receptor Kit (Homo sapiens) (UniProt P10721). Description: Inhibition of c-KIT (unknown origin) at 10 uM after 1 hr by mobility shift assay. In outline:
(§2)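 Mobility shift kinase assay. Compounds were diluted in DMSO and then in kinase buffer, and tested in duplicate wells with enzyme and peptide substrate. Incubation was 1 h at 28 °C before stop buffer was added.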

Test [2] concerns the target Proto-oncogene tyrosine-protein kinase receptor Ret (Homo sapiens) (UniProt P07949). Description: Inhibition of RET (unknown origin) at 10 uM after 1 hr by mobility shift assay. In outline: as §2
Test [3] addresses Receptor-type tyrosine-protein kinase FLT3 (Homo sapiens) (UniProt P36888). The test can be described thus: Inhibition of FLT3 (unknown origin) at 10 uM after 1 hr by mobility shift assay. The procedure, abridged:
as §2

Test [4] can be described thus: Antiproliferative activity against human H460 cells after 72 hrs by MTT assay. The test is classed as functional, cell-based. As to conditions: NCI-H460, 72 h. In outline:
as §1

Test [5] in a line: Cytotoxicity against human WI38 cells after 72 hrs by MTT assay. The test is classed as cell-based. The conditions noted are these: WI-38, 72 h. The procedure, abridged:
as §1

For test [6], the target named is Vascular endothelial growth factor receptor 2 (Homo sapiens) (UniProt P35968). The conditions noted are these: at 10 µM.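 Further: kinase activity read out by mobility shift assay after 1 h of incubation.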
Sequence of Vascular endothelial growth factor receptor 2 (Homo sapiens) (P35968 whole entry): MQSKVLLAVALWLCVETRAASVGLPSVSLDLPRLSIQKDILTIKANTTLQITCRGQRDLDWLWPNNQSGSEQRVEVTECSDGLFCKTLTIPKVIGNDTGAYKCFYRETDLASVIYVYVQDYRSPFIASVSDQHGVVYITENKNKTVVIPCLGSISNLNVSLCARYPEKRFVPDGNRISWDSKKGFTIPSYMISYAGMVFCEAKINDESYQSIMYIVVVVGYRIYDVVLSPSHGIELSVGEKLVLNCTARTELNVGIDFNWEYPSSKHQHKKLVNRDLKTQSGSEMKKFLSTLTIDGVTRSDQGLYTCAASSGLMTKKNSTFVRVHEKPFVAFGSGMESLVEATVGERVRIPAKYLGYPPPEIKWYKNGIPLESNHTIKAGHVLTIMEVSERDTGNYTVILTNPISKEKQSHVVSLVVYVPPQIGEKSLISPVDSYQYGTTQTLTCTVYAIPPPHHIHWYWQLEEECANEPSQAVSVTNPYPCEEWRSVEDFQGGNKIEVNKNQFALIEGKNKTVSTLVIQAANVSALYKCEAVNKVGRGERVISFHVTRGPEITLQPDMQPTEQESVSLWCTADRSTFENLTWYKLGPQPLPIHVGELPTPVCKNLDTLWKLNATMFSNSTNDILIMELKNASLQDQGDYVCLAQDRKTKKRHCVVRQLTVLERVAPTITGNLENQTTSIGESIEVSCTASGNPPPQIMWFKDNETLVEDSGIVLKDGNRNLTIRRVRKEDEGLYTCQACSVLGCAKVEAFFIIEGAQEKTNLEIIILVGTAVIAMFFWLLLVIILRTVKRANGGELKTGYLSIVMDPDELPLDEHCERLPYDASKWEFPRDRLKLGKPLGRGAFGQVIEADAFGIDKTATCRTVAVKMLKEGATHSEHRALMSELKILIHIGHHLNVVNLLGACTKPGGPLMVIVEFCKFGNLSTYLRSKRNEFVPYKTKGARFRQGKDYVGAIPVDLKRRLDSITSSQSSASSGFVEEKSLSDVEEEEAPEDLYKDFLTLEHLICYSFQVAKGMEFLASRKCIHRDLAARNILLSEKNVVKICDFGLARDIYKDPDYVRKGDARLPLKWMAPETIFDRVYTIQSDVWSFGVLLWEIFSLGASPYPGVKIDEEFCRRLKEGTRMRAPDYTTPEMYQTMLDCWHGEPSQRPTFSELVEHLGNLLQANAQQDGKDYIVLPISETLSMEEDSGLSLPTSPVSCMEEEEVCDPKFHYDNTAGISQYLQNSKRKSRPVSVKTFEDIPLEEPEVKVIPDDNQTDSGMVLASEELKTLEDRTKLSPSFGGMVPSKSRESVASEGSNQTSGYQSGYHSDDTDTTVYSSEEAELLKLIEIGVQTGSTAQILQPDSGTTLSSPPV

Sequence of Mast/stem cell growth factor receptor Kit (Homo sapiens) (P10721 whole entry): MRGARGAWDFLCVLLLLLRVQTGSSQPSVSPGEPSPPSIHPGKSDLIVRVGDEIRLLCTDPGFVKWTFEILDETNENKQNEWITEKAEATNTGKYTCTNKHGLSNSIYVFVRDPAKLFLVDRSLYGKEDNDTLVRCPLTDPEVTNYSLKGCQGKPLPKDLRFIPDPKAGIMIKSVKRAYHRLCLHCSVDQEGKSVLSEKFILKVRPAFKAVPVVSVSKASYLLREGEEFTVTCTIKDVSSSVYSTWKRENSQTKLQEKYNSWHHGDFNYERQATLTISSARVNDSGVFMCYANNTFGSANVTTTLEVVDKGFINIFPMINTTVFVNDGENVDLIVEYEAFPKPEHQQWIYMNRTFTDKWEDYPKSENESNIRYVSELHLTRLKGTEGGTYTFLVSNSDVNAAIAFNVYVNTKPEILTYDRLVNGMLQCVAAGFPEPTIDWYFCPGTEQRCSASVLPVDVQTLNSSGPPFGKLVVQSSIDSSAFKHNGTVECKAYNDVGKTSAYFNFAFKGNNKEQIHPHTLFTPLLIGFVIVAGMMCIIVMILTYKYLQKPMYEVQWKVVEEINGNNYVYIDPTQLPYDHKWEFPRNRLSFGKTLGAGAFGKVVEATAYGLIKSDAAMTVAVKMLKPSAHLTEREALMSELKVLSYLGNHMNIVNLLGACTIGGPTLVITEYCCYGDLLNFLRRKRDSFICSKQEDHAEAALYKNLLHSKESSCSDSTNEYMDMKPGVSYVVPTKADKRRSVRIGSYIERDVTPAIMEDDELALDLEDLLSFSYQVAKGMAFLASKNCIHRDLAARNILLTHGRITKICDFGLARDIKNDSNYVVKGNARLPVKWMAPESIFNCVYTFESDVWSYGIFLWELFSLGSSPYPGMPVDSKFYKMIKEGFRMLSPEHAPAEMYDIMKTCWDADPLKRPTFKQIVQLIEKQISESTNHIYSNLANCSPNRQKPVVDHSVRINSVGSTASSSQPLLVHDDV
Sequence of Proto-oncogene tyrosine-protein kinase receptor Ret (Homo sapiens) (P07949 whole entry): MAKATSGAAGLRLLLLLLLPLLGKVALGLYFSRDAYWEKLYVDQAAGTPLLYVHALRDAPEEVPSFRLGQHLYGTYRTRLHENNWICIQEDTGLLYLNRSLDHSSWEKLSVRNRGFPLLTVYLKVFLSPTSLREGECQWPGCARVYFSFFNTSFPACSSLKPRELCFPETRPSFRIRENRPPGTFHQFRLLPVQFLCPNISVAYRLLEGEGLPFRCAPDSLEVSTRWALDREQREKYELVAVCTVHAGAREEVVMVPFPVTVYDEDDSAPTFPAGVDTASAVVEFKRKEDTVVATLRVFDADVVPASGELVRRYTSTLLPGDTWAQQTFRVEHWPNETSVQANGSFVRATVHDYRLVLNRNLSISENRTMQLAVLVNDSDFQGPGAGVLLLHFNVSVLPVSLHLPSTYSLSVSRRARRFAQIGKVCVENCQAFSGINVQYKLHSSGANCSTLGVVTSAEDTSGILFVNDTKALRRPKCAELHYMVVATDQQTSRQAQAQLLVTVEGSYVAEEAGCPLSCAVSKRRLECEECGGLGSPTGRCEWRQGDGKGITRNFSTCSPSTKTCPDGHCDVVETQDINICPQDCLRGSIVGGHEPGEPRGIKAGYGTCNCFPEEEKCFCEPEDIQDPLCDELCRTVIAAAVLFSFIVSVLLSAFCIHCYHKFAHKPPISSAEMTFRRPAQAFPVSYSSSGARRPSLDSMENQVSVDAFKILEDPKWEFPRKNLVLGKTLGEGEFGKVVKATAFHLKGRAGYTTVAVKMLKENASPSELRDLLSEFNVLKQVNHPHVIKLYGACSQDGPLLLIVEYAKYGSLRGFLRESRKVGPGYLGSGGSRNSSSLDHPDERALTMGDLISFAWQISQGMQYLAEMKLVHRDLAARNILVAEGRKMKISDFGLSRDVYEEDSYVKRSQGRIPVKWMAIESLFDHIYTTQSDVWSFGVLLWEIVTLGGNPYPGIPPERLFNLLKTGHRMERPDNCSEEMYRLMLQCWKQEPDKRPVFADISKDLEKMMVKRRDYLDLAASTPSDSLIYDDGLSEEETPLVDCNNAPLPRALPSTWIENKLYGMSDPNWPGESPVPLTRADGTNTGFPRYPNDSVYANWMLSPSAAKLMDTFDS
Sequence of Receptor-type tyrosine-protein kinase FLT3 (Homo sapiens) (P36888 whole entry): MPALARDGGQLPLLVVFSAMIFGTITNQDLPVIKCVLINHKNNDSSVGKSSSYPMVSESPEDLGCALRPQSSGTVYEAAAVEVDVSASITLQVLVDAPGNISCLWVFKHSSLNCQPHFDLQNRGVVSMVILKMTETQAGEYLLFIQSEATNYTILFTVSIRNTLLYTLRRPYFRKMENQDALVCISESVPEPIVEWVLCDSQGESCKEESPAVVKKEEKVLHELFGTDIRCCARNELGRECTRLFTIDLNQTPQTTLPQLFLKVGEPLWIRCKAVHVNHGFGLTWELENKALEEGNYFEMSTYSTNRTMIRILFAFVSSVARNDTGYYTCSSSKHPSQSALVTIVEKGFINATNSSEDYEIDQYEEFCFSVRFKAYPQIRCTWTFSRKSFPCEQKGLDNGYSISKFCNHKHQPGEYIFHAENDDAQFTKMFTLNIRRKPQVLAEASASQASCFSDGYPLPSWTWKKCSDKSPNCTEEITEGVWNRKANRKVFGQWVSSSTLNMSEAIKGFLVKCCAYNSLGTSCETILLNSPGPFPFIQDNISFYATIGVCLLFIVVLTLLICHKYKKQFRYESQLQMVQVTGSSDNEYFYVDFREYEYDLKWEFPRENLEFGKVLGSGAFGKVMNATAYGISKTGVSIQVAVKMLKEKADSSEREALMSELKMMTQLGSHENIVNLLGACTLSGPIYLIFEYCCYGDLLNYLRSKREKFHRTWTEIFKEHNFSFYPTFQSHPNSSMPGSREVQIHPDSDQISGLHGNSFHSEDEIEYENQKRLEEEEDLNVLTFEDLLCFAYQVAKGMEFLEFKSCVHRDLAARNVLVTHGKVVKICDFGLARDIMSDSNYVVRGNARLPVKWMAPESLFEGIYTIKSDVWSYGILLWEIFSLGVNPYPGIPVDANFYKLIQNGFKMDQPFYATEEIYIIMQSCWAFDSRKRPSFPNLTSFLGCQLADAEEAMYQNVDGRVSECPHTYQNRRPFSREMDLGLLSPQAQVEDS

As to `O=C(Nc1ccc(Oc2ccnc(-c3nncn3CCCN3CCOCC3)c2)c(F)c1)Nc1ccc(Cl)cc1Cl`, the IC50 in the test with HT-29 is 3.56 µM; in the test with MDA-MB-231, greater than 50 µM. Besides, the values for the inhibition in test [1], in test [2] and in test [3] were 43.5%, 45.6% and 22%, respectively.
Regarding `CN(C)CCn1cnnc1-c1cc(Oc2ccc(NC(=O)Nc3ccc(F)c(Cl)c3)cc2F)ccn1`, the concentration for half-maximal inhibition (IC50) in the test with HT-29 was 0.72 µM; in test [4], 1.58 µM; in the test on MDA-MB-231, 8.32 µM; in test [5] it was 7.58 µM. Further, the inhibition in test [1] amounted to 74%; in test [2], 63.3%; in test [3] it was 52.2%; in test [6], 26.9%.
`CN(C)CCn1cnnc1-c1cc(Oc2ccc(NC(=O)Nc3ccc(Cl)c(C(F)(F)F)c3)cc2F)ccn1`: the IC50 with HT-29 was found to be 0.88 µM; in test [4] it was 1.15 µM; with MDA-MB-231, 1.07 µM; in test [5] it was 3.76 µM. Moreover, the inhibition in test [1] turned out to be 70.4%; in test [2] it was 74.1%; in test [3], 66.3%; in test [6], 0%.
As to `Cn1cnnc1-c1cc(Oc2ccc(NC(=O)Nc3ccc(Cl)c(C(F)(F)F)c3)cc2F)ccn1`, the half-inhibitory concentration (IC50) in the test on HT-29 was 2.57 µM; in test [4] it was 2.31 µM; with MDA-MB-231 it was 5.32 µM; in test [5], 9.85 µM.
For `Cn1cnnc1-c1cc(Oc2ccc(NC(=O)Nc3cccc(C(F)(F)F)c3)cc2F)ccn1` the same measures were 3.02 µM, 1.27 µM, 6.47 µM and 12.6 µM.
On to `O=C(Nc1ccc(Oc2ccnc(-c3nncn3CCCN3CCOCC3)c2)c(F)c1)Nc1ccccc1C(F)(F)F`, for which, in the test on HT-29, the IC50 came out at 15.7 µM. In other words, the double-digit micromolar range.
Consider `O=C(Nc1ccc(Oc2ccnc(-c3nncn3CCCN3CCOCC3)c2)c(F)c1)Nc1ccc(F)c(Cl)c1`, for which the 50% inhibitory concentration (IC50) in the test with HT-29 was 16.2 µM; in test [4], 16.2 µM; with MDA-MB-231, greater than 50 µM.
For `O=C(Nc1ccc(Oc2ccnc(-c3nncn3C3CC3)c2)c(F)c1)Nc1ccc(Cl)c(C(F)(F)F)c1`, the concentration for half-maximal inhibition (IC50) is 10.9 µM with HT-29, greater than 50 µM in test [4] and greater than 50 µM with MDA-MB-231.
With `Cn1ncnc1-c1cc(Oc2ccc(NC(=O)Nc3cccc(C(F)(F)F)c3)cc2F)ccn1`, the concentration for half-maximal inhibition (IC50) was greater than 50 µM in the test on HT-29, 11.6 µM in test [4], 9.68 µM in the test on MDA-MB-231 and 22.4 µM in test [5].
Regarding `CN(C)CCCn1cnnc1-c1cc(Oc2ccc(NC(=O)Nc3ccc(F)c(F)c3)cc2F)ccn1`, the IC50 came out at 1.21 µM in the test with HT-29, 1.08 µM in test [4], 25.2 µM in the test with MDA-MB-231 and 15.3 µM in test [5]. The inhibition is 63.1% in test [1], 30.9% in test [2], 44.3% in test [3] and 20.3% in test [6].
As for `CN(C)CCn1cnnc1-c1cc(Oc2ccc(NC(=O)Nc3ccc(Cl)cc3Cl)cc2F)ccn1`, the IC50 in the test with HT-29 turned out to be 1.89 µM; in test [4] it was 4.35 µM; in the test with MDA-MB-231, 7.96 µM; in test [5], 10.4 µM. In test [6], this molecule yielded an inhibition of 6%.
For `CN(C)CCCn1cnnc1-c1cc(Oc2ccc(NC(=O)Nc3ccccc3C(F)(F)F)cc2F)ccn1` the same measures were 3.13 µM, 10.9 µM, 40.5 µM, 28.6 µM and 1.7%.
Consider `CN(C)CCn1cnnc1-c1cc(Oc2ccc(NC(=O)Nc3cccc(C(F)(F)F)c3)cc2F)ccn1`, for which the half-maximal inhibitory concentration (IC50) in the test on HT-29 came out at 1.47 µM; in test [4] it was 2.15 µM; with MDA-MB-231 it was 16.4 µM; in test [5] it was 11.2 µM. Moreover, the inhibition in test [1] turned out to be 60.5%; in test [2], 77.7%; in test [3] it was 42.2%; in test [6] it was 2.7%.
Consider `CN(C)CCCn1cnnc1-c1cc(Oc2ccc(NC(=O)Nc3cccc(C(F)(F)F)c3)cc2F)ccn1`, for which the IC50 in the test on HT-29 worked out at 0.98 µM; in test [4], 1.79 µM; in the test on MDA-MB-231 it was 13.3 µM; in test [5] it was 11.6 µM. Also, the inhibition was 69.9% in test [1], 85.6% in test [2], 69.2% in test [3] and 62.8% in test [6].
Turning to `Cn1ncnc1-c1cc(Oc2ccc(NC(=O)Nc3ccc(Cl)c(C(F)(F)F)c3)cc2F)ccn1`, the IC50 in the test with HT-29 is 12.4 µM; in test [4] it was greater than 50 µM; with MDA-MB-231 it was greater than 50 µM; in test [5], greater than 50 µM.
As for `CCN(CC)CCn1cnnc1-c1cc(Oc2ccc(NC(=O)Nc3ccc(Cl)cc3Cl)cc2F)ccn1`, the IC50 in the test with HT-29 came to 3.59 µM; in test [4], 5.38 µM; with MDA-MB-231, 1.79 µM; in test [5], 4.28 µM.
Regarding `CCN(CC)CCn1cnnc1-c1cc(Oc2ccc(NC(=O)Nc3ccc(F)c(F)c3)cc2F)ccn1`, the IC50 was 1.24 µM in the test with HT-29, 14.8 µM in test [4], 41.3 µM with MDA-MB-231 and greater than 50 µM in test [5]. Further, the inhibition amounted to 27.7% in test [1], 7.1% in test [2], 39% in test [3] and 0% in test [6].
Take `CN(C)CCCn1cnnc1-c1cc(Oc2ccc(NC(=O)Nc3ccc(F)c(Cl)c3)cc2F)ccn1`: the IC50 with HT-29 was 0.89 µM; in test [4], 1.27 µM; in the test on MDA-MB-231, 14.2 µM; in test [5] it was 5.37 µM. The inhibition in test [1] worked out at 71%; in test [2], 45.5%; in test [3], 72.1%; in test [6] it was 35%.
Regarding `O=C(Nc1ccc(Oc2ccnc(-c3nncn3CCCN3CCOCC3)c2)c(F)c1)Nc1ccc(Cl)c(C(F)(F)F)c1`, the concentration for half-maximal inhibition (IC50) came to 2.86 µM in the test with HT-29, 3.23 µM in test [4], 8.28 µM in the test on MDA-MB-231 and 9.65 µM in test [5]. Further, the inhibition in test [1] came out at 56.7%; in test [2], 42.3%; in test [3], 38.5%; in test [6], 0%.
In the case of `CCN(CC)CCn1cnnc1-c1cc(Oc2ccc(NC(=O)Nc3ccccc3C(F)(F)F)cc2F)ccn1`, the IC50 was 3.41 µM in the test on HT-29, greater than 50 µM in test [4], 11.6 µM with MDA-MB-231 and 23.5 µM in test [5].
As for `CNC(=O)c1cc(Oc2ccc(NC(=O)Nc3ccc(Cl)c(C(F)(F)F)c3)cc2)ccn1` [SORAFENIB], the IC50 amounted to 3.37 µM in the test with HT-29, 2.25 µM in test [4], 3.08 µM in the test with MDA-MB-231 and 8.42 µM in test [5]. Further, the inhibition in test [1] worked out at 95.6%; in test [2], 97%; in test [3], 98.5%.
As to `CN(C)CCn1cnnc1-c1cc(Oc2ccc(NC(=O)Nc3ccc(F)c(F)c3)cc2F)ccn1`, the 50% inhibitory concentration (IC50) is 3.62 µM with HT-29, 9.05 µM in test [4], greater than 50 µM in the test with MDA-MB-231 and greater than 50 µM in test [5]. Further, the inhibition stood at 3.9% in test [1], 17.6% in test [2] and 13.5% in test [3].
On to `CN(C)CCCn1cnnc1-c1cc(Oc2ccc(NC(=O)Nc3ccc(Cl)cc3Cl)cc2F)ccn1`, for which the concentration for half-maximal inhibition (IC50) in the test on HT-29 was 0.68 µM; in test [4], 3.68 µM; in the test on MDA-MB-231, 7.49 µM; in test [5] it was 3.26 µM. The inhibition in test [6] came to 11.3%.
